Columns and labels:
[1] = test system: Rattus norvegicus; test: Amount of glucose in obese Zucker rats after 1 week of treatment at a dose of 3 mg/kg/day; assay type: functional
Outline: (§1)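 Female Zucker fatty rats [Crl:(Zuc)-faBR], 10–12 weeks old (400–500 g), gavaged daily with vehicle (20% EtOH/80% PEG-200, 0.25% of body weight) or compound. After a 6-h fast, blood glucose was read by glucometer from tail-prick blood of unanesthetized rats before dosing and after 1 and 2 weeks. Values are mean ± SEM.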

[2] = test system: Rattus norvegicus; test: Percent decrease in nonesterified fatty acids in obese Zucker rats after 1 week of treatment at a dose of 100 mg/kg/day; assay type: functional; parameters: scale not given: the % may be the effect or the level left
Outline: (§2)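 Female Zucker fatty rats [Crl:(Zuc)-faBR], 10–12 weeks, 400–500 g, acclimated 7 days on chow. Compound or vehicle (20% EtOH/80% PEG-200) given by daily oral gavage for 2 weeks, 0–100 mg/kg/day. After a 6 h fast, blood was taken before dosing, at 1 wk and at 2 wk. Serum lipids, NEFA and insulin (ELISA) were measured; glucose by glucometer. HDL/non-HDL-C came from Superose 6 gel-filtration profiles. Values are % change from pretreatment, mean ± SEM.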

[3] = test system: Rattus norvegicus; test: Amount of insulin in obese Zucker rats after 1 week of treatment at a dose of 30 mg/kg/day; assay type: functional
Outline: (§3)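 Female obese Zucker rats [Crl:(Zuc)-faBR], 400–500 g, given daily oral gavage in 20% EtOH/80% PEG-200 for up to 14 days. After a 6-h fast, serum was collected pretreatment and at day 7 (orbital bleed) and day 14 (cardiac puncture) and stored at -80 °C. Insulin was measured by ELISA. Values are mean ± SEM.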

[4] = test system: Rattus norvegicus; test: Percent decrease in triglycerides in obese Zucker rats after 1 week of treatment at a dose of 30 mg/kg/day; assay type: functional; parameters: scale not given: the % may be the effect or the level left; outline: as §2
[5] = test system: Rattus norvegicus; test: Amount of triglycerides in obese Zucker rats at pre-treatment at a dose of 30 mg/kg/day; assay type: functional
Outline: (§4)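 Female Zucker fatty rats [Crl:(Zuc)-faBR], 10–12 weeks old (400–500 g), dosed once daily by oral gavage in 20% EtOH/80% PEG-200 for up to 14 days. After a 6-h fast, serum was taken pre-dose, at day 7 (orbital venous plexus, O2/CO2 anaesthesia) and at day 14 (cardiac puncture), stored at −80 °C, and assayed on a Hitachi 912 automatic analyzer. Mean ± SEM.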

[6] = Concentration required for inhibition of lipid synthesis in primary cultures of rat hepatocytes; assay type: functional, cell-based; details: Hepatocyte
Outline: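 Primary hepatocytes from male Sprague-Dawley rats (Seglen isolation), plated at 1.5×10^5 cells/cm² on collagen in serum-containing DMEM, switched to serum-free medium after 4 h, grown overnight to monolayers. Cells incubated 4 h with 0.25 μCi [1-14C]acetate/well (1 Ci/mol final) plus 0, 1, 3, 10, 30, 100 or 300 μM compound. Lipids extracted into scintillant and counted; IC50 taken from lipid synthesis rates.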

[7] = test system: Rattus norvegicus; test: Amount of nonesterified fatty acids in obese Zucker rats after 1 week of treatment at a dose of 0 mg/kg/day; assay type: functional; outline: as §4
[8] = test system: Rattus norvegicus; test: Amount of insulin in obese Zucker rats after 2 weeks of treatment at a dose of 0 mg/kg/day; assay type: functional; outline: as §3
[9] = test system: Rattus norvegicus; test: Amount of HDL-cholesterol in obese Zucker rats after 1 week of treatment at a dose of 10 mg/kg/day; assay type: functional
Outline: (§5)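 Female Zucker fatty rats [Crl:(Zuc)-faBR], 10–12 weeks old (400–500 g), dosed once daily by oral gavage in 20% EtOH/80% PEG-200 (dose volume 0.25% of body weight). Rats were fasted 6 h and bled before dosing and at day 7 (orbital plexus), and at day 14 (cardiac puncture). Serum cholesterol fractions came from Superose 6 gel-filtration lipoprotein profiles (% peak area × serum total cholesterol). Values are mean ± SEM.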

[10] = test system: Rattus norvegicus; test: Percent decrease in triglycerides in obese Zucker rats after 2 weeks of treatment at a dose of 100 mg/kg/day; assay type: functional; parameters: scale not given: the % may be the effect or the level left; outline: as §2
[11] = test system: Rattus norvegicus; test: Amount of HDL-cholesterol in obese Zucker rats at pre-treatment at a dose of 100 mg/kg/day; assay type: functional; outline: as §5
[12] = test system: Rattus norvegicus; test: Amount of nonesterified fatty acids in obese Zucker rats after 2 weeks of treatment at a dose of 3 mg/kg/day; assay type: functional; outline: as §4
[13] = test system: Rattus norvegicus; test: Amount of insulin in obese Zucker rats after 2 weeks of treatment at a dose of 3 mg/kg/day; assay type: functional; outline: as §3
[14] = test system: Rattus norvegicus; test: Amount of non-HDL-cholesterol in obese Zucker rats after 1 week of treatment at a dose of 30 mg/kg/day; assay type: functional; outline: as §5
[15] = test system: Rattus norvegicus; test: Amount of insulin in obese Zucker rats at pre-treatment at a dose of 30 mg/kg/day; assay type: functional; outline: as §3
[16] = test system: Rattus norvegicus; test: Amount of non-HDL-cholesterol in obese Zucker rats at pre-treatment at a dose of 0 mg/kg/day; assay type: functional
Outline: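 Female obese Zucker fatty rats [Crl:(Zuc)-faBR], 10–12 weeks old (400–500 g), on chow. Compound in 20% EtOH/80% PEG-200 (v/v) given by daily oral gavage. After a 6-h fast, serum was taken before dosing and at 7 days (orbital plexus), and at 14 days (cardiac puncture). Lipoprotein cholesterol came from Superose 6HR gel-filtration profiles × serum total cholesterol. Mean ± SEM.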

[17] = test system: Rattus norvegicus; test: Amount of glucose in obese Zucker rats at pre-treatment at a dose of 10 mg/kg/day; assay type: functional; outline: as §1
[18] = test system: Rattus norvegicus; test: Amount of insulin in obese Zucker rats after 1 week of treatment at a dose of 10 mg/kg/day; assay type: functional; outline: as §3
[19] = test system: Rattus norvegicus; test: Amount of nonesterified fatty acids in obese Zucker rats after 2 weeks of treatment at a dose of 0 mg/kg/day; assay type: functional; outline: as §4
[20] = test system: Rattus norvegicus; test: Amount of HDL-cholesterol in obese Zucker rats at pre-treatment at a dose of 30 mg/kg/day; assay type: functional; outline: as §5
[21] = test system: Rattus norvegicus; test: Amount of HDL-cholesterol in obese Zucker rats after 2 weeks of treatment at a dose of 30 mg/kg/day; assay type: functional; outline: as §5
[22] = test system: Rattus norvegicus; test: Amount of HDL-cholesterol in obese Zucker rats after 2 weeks of treatment at a dose of 100 mg/kg/day; assay type: functional; outline: as §5
[23] = test system: Rattus norvegicus; test: Percentage change of non-HDL cholesterol levels in obese female Zucker rats after 2 weeks of pre-treatment at a dose of 100 mg/kg/day; assay type: functional
Outline: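 Female Zucker fatty rats [Crl:(Zuc)-faBR], 10–12 weeks old (400–500 g), acclimated 7 days and fed rodent chow. Dosed once daily by oral gavage in 20% EtOH/80% PEG-200 (v/v), at 0.25% of body weight, for 2 weeks. Blood taken after a 6-h fast: orbital plexus before dosing and at day 7, cardiac puncture at day 14. Serum lipoprotein cholesterol measured by Superose 6 gel filtration with on-line cholesterol detection. Values are % change from pretreatment, mean ± SEM.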

[24] = test system: Rattus norvegicus; test: Amount of insulin in obese Zucker rats after 1 week of treatment at a dose of 100 mg/kg/day; assay type: functional; outline: as §3
[25] = test system: Rattus norvegicus; test: Percentage change of HDL cholesterol levels in obese female Zucker rats after 1 week of pre-treatment at a dose of 100 mg/kg/day; assay type: functional
Outline: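 Obese female Zucker fatty rats were gavaged once daily with 30 or 100 mg/kg/day in 20% EtOH/80% PEG-200 for 2 weeks. Sera were collected after a 6 h fast, before dosing, at 1 week (orbital plexus) and at 2 weeks (cardiac puncture). HDL-C was total cholesterol multiplied by HDL area fraction from gel-filtration lipoprotein profiles. Reported as % change from pretreatment ± SEM.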

SMILES	Activity [1] [mg/dL]	Activity [2] [%]	Activity [3] [ng/mL]	Activity [4] [%]	Activity [5] [mg/dL]	IC50 [6] [nM]	Activity [7] [mg/dL]	Activity [8] [ng/mL]	Activity [9] [mg/dL]	Activity [10] [%]	Activity [11] [mg/dL]	Activity [12] [mg/dL]	Activity [13] [ng/mL]	Activity [14] [mg/dL]	Activity [15] [ng/mL]	Activity [16] [mg/dL]	Activity [17] [mg/dL]	Activity [18] [ng/mL]	Activity [19] [mg/dL]	Activity [20] [mg/dL]	also measured
CC(C)(CO)CCCCC(=O)CCCCC(C)(C)CO	106	-30	9.1	-27	998	4000	1.3	7.7	52	-33	45	1.6	7.8	28	9.3	25	112	7.5	1.6	43	Activity [21]: 61 mg/dL; Activity [22]: 79 mg/dL; Change [23]: -10%; Activity [24]: 10.9 ng/mL; Change [25]: 111%
CC(C)(CCCCC(=O)CCCCC(C)(C)C(=O)O)C(=O)O	99	-33	9.2	-33	1242	3000	1.5	0.058	47	-54	38	1.5	8.6	37	7.7	40	113	7.7	1.4	34	Activity [21]: 50 mg/dL; Activity [22]: 68 mg/dL; Change [23]: -41%; Activity [24]: 9 ng/mL; Change [25]: 54%
CC(C)(CCCCCC(=O)CCCCCC(C)(C)C(=O)O)C(=O)O	117	-30	6.4	-78	982	3000	1.3	8.1	136	-92	66	1	7.3	14	9.8	20	120	10.5	1.3	62	Activity [21]: 208 mg/dL; Activity [22]: 141 mg/dL; Change [23]: -99%; Activity [24]: 6.4 ng/mL; Change [25]: 72%
